According to ChEMBL document CHEMBL1781898, “Orally active achiral N-hydroxyformamide inhibitors of ADAM-TS4 (aggrecanase-1) and ADAM-TS5 (aggrecanase-2) for the treatment of osteoarthritis” (Bioorg Med Chem Lett, 2011):

Tests used:
[1] = molecular target: T1, A disintegrin and metalloproteinase with thrombospondin motifs 4 (Homo sapiens, UniProt O75173); test: Inhibition of ADAMTS-4 assessed as substrate cleavage after 16 hrs by fluorescence assay
T1 sequence (O75173 whole entry): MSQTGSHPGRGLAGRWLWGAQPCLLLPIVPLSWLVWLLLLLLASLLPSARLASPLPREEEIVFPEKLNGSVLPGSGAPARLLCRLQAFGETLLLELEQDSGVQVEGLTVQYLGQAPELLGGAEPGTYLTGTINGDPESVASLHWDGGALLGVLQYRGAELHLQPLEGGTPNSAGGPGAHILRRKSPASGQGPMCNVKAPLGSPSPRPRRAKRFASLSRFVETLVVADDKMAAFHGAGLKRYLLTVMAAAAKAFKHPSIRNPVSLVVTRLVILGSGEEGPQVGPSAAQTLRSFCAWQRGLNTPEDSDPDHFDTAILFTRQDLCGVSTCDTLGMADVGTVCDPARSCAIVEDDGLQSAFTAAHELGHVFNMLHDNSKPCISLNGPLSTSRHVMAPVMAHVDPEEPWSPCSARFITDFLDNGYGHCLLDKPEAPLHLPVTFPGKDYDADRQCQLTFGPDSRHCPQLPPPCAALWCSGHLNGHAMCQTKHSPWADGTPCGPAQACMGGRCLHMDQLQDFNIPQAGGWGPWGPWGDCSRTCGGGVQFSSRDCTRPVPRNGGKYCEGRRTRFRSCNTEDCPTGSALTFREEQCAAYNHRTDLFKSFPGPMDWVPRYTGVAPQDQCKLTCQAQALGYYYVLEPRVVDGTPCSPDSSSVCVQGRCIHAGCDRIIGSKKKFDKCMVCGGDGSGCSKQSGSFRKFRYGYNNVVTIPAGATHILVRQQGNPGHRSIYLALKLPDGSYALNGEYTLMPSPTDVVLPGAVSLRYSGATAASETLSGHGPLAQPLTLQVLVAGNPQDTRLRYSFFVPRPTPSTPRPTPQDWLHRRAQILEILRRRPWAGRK
How it was run: (§1)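 Enzyme inhibition IC50s derived from at least six measurements, standard errors normally <5% within an assay; a standard compound run to keep assay-to-assay variability within twofold.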

Cytochrome P450 3A4 = Cytochrome P450 3A4 (Homo sapiens, UniProt P08684); test: Inhibition of CYP3A4; assay type: ADME
How it was run: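 Inhibition of cytochrome P450 isoforms 1A2, 2C9, 2C19, 2D6 and 3A4, reported as pIC50.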

Collagenase 3 [2] = molecular target: T2, Collagenase 3 (Homo sapiens, UniProt P45452); test: Inhibition of recombinant human MMP-13 assessed as substrate cleavage at 15 uM after 20 hrs by fluorescence assay
[3] = molecular target: T3, A disintegrin and metalloproteinase with thrombospondin motifs 5 (Homo sapiens, UniProt Q9UNA0); test: Inhibition of ADAMTS-5 assessed as substrate cleavage after 16 hrs by fluorescence assay; how it was run: as §1
T3 sequence (Q9UNA0 whole entry): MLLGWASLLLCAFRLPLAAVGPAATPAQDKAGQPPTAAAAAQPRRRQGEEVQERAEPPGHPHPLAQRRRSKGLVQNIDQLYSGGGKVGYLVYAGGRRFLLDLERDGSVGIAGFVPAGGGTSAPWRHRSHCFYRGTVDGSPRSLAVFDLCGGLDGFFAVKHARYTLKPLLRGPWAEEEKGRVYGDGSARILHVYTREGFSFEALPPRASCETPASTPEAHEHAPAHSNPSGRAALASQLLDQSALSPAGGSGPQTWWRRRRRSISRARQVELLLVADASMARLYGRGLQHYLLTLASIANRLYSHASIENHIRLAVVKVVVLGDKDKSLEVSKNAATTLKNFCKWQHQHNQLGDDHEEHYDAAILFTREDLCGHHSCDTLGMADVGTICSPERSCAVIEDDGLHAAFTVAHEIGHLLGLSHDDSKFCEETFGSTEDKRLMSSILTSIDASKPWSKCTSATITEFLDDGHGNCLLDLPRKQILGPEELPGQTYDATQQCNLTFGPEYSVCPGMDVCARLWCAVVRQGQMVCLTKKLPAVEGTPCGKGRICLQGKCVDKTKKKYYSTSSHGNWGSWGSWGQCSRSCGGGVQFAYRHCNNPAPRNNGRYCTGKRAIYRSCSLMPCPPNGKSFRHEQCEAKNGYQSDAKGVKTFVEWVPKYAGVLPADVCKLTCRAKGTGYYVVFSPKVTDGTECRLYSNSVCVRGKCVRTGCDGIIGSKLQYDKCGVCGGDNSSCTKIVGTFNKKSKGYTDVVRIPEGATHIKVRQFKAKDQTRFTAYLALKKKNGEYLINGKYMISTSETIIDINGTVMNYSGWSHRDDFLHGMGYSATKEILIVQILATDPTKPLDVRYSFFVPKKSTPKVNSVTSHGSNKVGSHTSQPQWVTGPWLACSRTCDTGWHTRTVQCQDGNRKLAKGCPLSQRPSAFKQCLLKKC

Collagenase 3 [4] = molecular target: T2, Collagenase 3; test: Inhibition of recombinant human MMP-13 assessed as substrate cleavage after 20 hrs by fluorescence assay; how it was run: as §1
[5] = molecular target: Matrix metalloproteinase-14 (Homo sapiens, UniProt P50281); test: Inhibition of recombinant human MMP-14 assessed as substrate cleavage after 20 hrs by fluorescence assay; how it was run: as §1
Interstitial collagenase = molecular target: T4, Interstitial collagenase (Homo sapiens, UniProt P03956); test: Inhibition of recombinant human MMP-1 assessed as substrate cleavage after 20 hrs by fluorescence assay; how it was run: as §1
T4 sequence (P03956 whole entry): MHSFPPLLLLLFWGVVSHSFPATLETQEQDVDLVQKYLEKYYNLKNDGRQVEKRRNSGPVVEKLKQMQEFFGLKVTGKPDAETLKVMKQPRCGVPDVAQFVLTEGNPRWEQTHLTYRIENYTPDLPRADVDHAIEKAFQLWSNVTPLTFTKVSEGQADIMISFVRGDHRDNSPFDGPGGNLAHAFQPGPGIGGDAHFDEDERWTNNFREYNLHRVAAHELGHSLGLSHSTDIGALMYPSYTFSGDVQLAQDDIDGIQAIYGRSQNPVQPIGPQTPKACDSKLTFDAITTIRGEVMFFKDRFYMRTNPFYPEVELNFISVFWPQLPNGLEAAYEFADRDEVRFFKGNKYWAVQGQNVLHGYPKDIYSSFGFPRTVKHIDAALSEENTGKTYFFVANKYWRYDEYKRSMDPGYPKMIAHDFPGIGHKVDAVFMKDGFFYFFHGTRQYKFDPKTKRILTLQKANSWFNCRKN

[6] = molecular target: 72 kDa type IV collagenase (Homo sapiens, UniProt P08253); test: Inhibition of recombinant human MMP-2 assessed as substrate cleavage after 20 hrs by fluorescence assay; how it was run: as §1
[7] = molecular target: Matrix metalloproteinase-9 (Homo sapiens, UniProt P14780); test: Inhibition of recombinant human MMP-9 assessed as substrate cleavage after 20 hrs by fluorescence assay; how it was run: as §1
[8] = Intrinsic clearance in human liver microsomes; assay type: ADME, Microsome
How it was run: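 Human liver microsome metabolism; intrinsic clearance expressed as μL/min/mg, reported as mean of eight separate experiments.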

[9] = Clearance in rat at 2 mg/kg, iv; assay type: ADME, organism-based; set-up: dose 2 mg/kg, route intravenous; conditions: in vivo
How it was run: (§2)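 Rat iv PK: 2 mg/kg iv, n = 2 animals; clearance, half-life and Vdss determined.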

[10] = Volume of distribution at steady state in rat at 2 mg/kg, iv; assay type: ADME, organism-based; set-up: dose 2 mg/kg, route intravenous; conditions: in vivo, read-out: Vdss; how it was run: as §2
[11] = Half life in rat at 2 mg/kg, iv; assay type: ADME, organism-based; set-up: dose 2 mg/kg, route intravenous; conditions: in vivo; how it was run: as §2

Cytochrome P450 3A4, sequence (P08684 whole entry, canonical isoform): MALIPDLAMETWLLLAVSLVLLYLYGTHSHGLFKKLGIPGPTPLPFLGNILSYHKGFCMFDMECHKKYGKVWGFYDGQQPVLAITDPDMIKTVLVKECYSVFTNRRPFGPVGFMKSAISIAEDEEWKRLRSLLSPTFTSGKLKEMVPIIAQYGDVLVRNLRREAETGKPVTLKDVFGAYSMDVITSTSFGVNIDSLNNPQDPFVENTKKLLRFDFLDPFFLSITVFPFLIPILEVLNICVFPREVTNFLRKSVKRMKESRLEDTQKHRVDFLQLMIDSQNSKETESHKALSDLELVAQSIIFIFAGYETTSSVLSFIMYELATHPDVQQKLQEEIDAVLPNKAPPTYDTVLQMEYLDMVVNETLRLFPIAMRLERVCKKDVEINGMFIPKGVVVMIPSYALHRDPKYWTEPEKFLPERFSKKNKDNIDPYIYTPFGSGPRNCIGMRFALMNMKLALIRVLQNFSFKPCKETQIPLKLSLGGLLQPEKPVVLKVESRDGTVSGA
72 kDa type IV collagenase, sequence (P08253 whole entry): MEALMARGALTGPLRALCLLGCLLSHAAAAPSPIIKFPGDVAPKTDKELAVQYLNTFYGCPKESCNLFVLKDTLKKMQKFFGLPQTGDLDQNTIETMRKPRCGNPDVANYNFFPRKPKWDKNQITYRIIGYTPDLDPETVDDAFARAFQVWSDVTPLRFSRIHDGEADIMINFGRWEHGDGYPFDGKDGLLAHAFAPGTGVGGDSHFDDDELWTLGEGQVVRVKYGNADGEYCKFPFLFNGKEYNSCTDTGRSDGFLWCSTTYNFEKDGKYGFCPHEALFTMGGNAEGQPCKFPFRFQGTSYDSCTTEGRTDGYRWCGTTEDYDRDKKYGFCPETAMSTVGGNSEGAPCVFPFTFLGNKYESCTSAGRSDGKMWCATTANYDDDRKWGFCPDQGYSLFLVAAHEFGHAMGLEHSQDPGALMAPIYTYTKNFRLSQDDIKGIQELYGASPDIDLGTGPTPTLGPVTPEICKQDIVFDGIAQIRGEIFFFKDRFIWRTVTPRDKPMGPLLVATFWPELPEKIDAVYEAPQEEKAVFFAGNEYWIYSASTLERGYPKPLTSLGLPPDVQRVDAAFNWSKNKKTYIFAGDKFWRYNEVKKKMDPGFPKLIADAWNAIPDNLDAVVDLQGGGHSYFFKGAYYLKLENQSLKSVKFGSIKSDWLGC
Matrix metalloproteinase-9, sequence (P14780 whole entry): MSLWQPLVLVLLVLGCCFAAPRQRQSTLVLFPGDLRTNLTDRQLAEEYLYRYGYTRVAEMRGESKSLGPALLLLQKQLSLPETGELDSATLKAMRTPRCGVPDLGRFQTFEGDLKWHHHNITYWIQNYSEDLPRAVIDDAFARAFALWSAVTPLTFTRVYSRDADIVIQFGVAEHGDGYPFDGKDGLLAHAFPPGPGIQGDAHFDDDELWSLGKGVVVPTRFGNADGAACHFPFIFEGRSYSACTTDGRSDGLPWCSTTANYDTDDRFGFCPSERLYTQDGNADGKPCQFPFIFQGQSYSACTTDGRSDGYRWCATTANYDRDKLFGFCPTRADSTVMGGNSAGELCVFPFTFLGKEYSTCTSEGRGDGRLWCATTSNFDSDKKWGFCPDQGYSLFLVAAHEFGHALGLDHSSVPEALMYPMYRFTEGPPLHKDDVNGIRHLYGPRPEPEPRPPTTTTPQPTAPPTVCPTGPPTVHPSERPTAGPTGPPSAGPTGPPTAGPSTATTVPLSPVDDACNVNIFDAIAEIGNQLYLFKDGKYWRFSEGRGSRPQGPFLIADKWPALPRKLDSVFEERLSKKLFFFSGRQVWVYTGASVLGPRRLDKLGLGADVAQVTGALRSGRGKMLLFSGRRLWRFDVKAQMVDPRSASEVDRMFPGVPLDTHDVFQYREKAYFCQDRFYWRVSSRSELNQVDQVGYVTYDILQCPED

Row | SMILES | IC50 [1] [µM] | IC50 (Cytochrome P450 3A4) [µM] | inhibition (Collagenase 3 [2]) [%] | IC50 [3] [µM] | IC50 (Collagenase 3 [4]) [µM] | IC50 [5] [µM] | IC50 (Interstitial collagenase) [µM] | IC50 [6] [µM] | IC50 [7] [µM] | microsomal CLint [8] [µL/min/mg] | clearance [9] [mL/min/kg] | Vd [10] [L/kg] | half-life [11] [h]
1 | O=CN(O)C1(CS(=O)(=O)N2CCN(c3ccc(F)cc3)CC2)CCC1 | 0.091 | 1.9 | 81 | – | – | – | – | – | – | – | – | – | –
2 | Cc1noc(C)c1CCC1CCN(S(=O)(=O)CC2(N(O)C=O)CCS(=O)(=O)CC2)CC1 | 0.016 | > 10 | – | 0.27 | > 10 | > 10 | > 10 | > 10 | > 10 | 4.9 | – | – | –
3 | Cc1nsc(C)c1CCC1CCN(S(=O)(=O)CC2(N(O)C=O)CCOCC2)CC1 | 0.013 | – | – | 0.45 | > 10 | > 10 | > 10 | > 10 | > 10 | 8.5 | 18 | 2 | 6.3
4 | Cc1cc(CCC2CCN(S(=O)(=O)CC3(N(O)C=O)CCOCC3)CC2)c(C)cn1 | 0.018 | – | – | 3.4 | 46 | > 100 | > 10 | 61 | > 100 | 4.3 | 20 | 2 | 4
5 | Cc1noc(C)c1CCC1CCN(S(=O)(=O)CC2(N(O)C=O)CCN(C)CC2)CC1 | 0.019 | > 10 | – | 1.2 | > 10 | > 10 | > 10 | > 10 | > 10 | < 2 | – | – | –
6 | Cc1noc(C)c1CCC1CCN(S(=O)(=O)CC2(N(O)C=O)CCOC(C)(C)C2)CC1 (stereo not drawn) | 0.0097 | > 10 | – | 0.25 | > 10 | > 10 | > 10 | > 10 | > 10 | 12 | – | – | –
7 | Cc1noc(C)c1CCC1CCN(S(=O)(=O)CC2(N(O)C=O)CCN(C(=O)C3CCC3)CC2)CC1 | 0.01 | > 10 | – | 0.27 | > 10 | > 10 | > 10 | > 10 | > 10 | 65 | – | – | –
8 | O=CN(O)C1(CS(=O)(=O)N2CCN(c3ccc(F)cc3)CC2)CCOCC1 | 0.021 | > 10 | 97 | – | – | – | – | – | – | – | – | – | –
9 | Cc1noc(C)c1CCC1CCN(S(=O)(=O)CC2(N(O)C=O)CCC(F)(F)CC2)CC1 | 0.02 | > 10 | – | 0.41 | > 10 | > 10 | > 10 | > 10 | > 10 | 13 | – | – | –
10 | Cc1cc(F)ccc1CCC1CCN(S(=O)(=O)CC2(N(O)C=O)CCOCC2)CC1 | 0.0045 | – | – | 0.069 | 0.94 | 3.1 | > 10 | 1.3 | 3.1 | < 2 | 15 | 2 | –
